Activity calls are given as the source filed them. No cut-off for these calls is given here.

The values below come from ChEMBL document CHEMBL1138326, “Structure-based design, synthesis, and biological evaluation of indomethacin derivatives as cyclooxygenase-2 inhibiting nitric oxide donors” (J Med Chem, 2007).

Data set [1] has as its target T1, Prostaglandin G/H synthase 1 (Homo sapiens, UniProt P23219). Put plainly: Inhibition of COX1 in human whole blood assessed as effect on A23187-induced thromboxane B2 production at 30 uM relative to control; values are per cent of control.
Data set [2] has as its target T1, Prostaglandin G/H synthase 1. The data set can be described thus: Inhibition of COX1 in human whole blood assessed as effect on A23187-induced thromboxane B2 production at 100 uM relative to control; values are per cent of control.
Data set [3] concerns the target T2, Prostaglandin G/H synthase 2 (Homo sapiens) (UniProt P35354).
T2 sequence (whole entry): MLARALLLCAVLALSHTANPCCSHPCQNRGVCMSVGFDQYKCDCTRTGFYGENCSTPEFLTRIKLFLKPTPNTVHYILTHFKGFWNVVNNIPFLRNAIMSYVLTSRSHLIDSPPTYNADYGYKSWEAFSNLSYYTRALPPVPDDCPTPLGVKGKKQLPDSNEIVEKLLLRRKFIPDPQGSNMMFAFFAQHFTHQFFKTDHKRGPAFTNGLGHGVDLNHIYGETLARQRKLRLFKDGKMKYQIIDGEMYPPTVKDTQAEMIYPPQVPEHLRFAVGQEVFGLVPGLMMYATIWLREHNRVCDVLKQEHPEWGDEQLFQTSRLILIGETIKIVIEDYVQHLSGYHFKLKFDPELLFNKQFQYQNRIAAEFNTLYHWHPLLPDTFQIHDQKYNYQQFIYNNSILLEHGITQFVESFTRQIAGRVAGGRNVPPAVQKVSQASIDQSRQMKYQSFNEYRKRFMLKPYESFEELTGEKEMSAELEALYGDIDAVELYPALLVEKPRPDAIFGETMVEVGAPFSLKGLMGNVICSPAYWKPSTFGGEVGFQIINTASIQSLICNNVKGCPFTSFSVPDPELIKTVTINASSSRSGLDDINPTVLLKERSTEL
Put plainly: Inhibition of COX2 in human whole blood assessed as effect on LPS-induced thromboxane B2 production at 30 uM relative to control; values are per cent of control.

In data set [4] the test system is Rattus norvegicus. Put plainly: Antiinflammatory activity against intrapouch dosed Sprague-Dawley rat carrageenan air-pouch model assessed as reduction of prostaglandin E2 at 45 umol/kg. The data set is classed as functional. Also on record: scale not given: the % may be the effect or the level left. The gist of the method:
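Air pouch made with 20 mL sterile air sc on day -6 and 10 mL more on day -3; rats fasted 18 h. Compound in 0.5% methocel injected into the pouch 1 h before carrageenan (1 mL of 1.0% in saline). After 4 h, exudate recovered with PBS/heparin and assayed for PGE2 by enzyme immunoassay.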

Data set [5] concerns Rattus norvegicus. The data set can be described thus: Toxicity in Sprague-Dawley rat assessed as reduction of gastric lesion score at 45 umol/kg, po. In kind it is organism-based, Stomach. Particulars: in vivo. Also on record: scale not given: the % may be the effect or the level left. The gist of the method: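 Rats fasted 18 h; compound homogenized in 0.5% methocel and gavaged at 1 mL/kg. Killed 3 h after dosing. Stomach opened along the greater curvature and photographed. Hemorrhagic lesion lengths scored blind and summed as the total lesion score. Means ± SEM, 4–12 animals; ANOVA with Dunnett's test.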

The test system of data set [6] is Rattus norvegicus. The data set can be described thus: Antiinflammatory activity against Sprague-Dawley rat carrageenan air-pouch model assessed as reduction of prostaglandin E2 at 45 umol/kg, po. In kind it is functional. Set-up: scale not given: the % may be the effect or the level left. The gist of the method:
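Air pouches raised by sc injection of 20 mL sterile air (day -6) plus 10 mL on day -3; rats fasted 18 h. Compound suspended in 0.5% methocel given orally 1 h before intrapouch carrageenan (1 mL of 1.0% in saline). Exudate collected 4 h later after PBS/heparin lavage; PGE2 by enzyme immunoassay. Means ± SEM, n = 6–22; ANOVA with Dunnett's test vs vehicle.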

Data set [7] concerns the target T1, Prostaglandin G/H synthase 1. The data set can be described thus: Inhibition of COX1 in human whole blood assessed as effect on A23187-induced thromboxane B2 production at 3 uM relative to control; values are per cent of control.
For data set [8] the target is unchanged. Put plainly: Inhibition of COX1 in human whole blood assessed as effect on A23187-induced thromboxane B2 production at 10 uM relative to control; values are per cent of control.
The target is the same in data set [9]. Put plainly: Inhibition of COX1 in human whole blood assessed as effect on A23187-induced thromboxane B2 production at 1 uM relative to control; values are per cent of control.
For data set [10] the target is unchanged. The data set can be described thus: Inhibition of COX1 in human whole blood assessed as effect on A23187-induced thromboxane B2 production. In kind it is tissue-based.
Data set [11] has the same target. The data set can be described thus: Inhibition of COX1 in human whole blood assessed as effect on A23187-induced thromboxane B2 production at 0.3 uM relative to control; values are per cent of control.
For another data set, the species on record is Homo sapiens. Put plainly: Selectivity for human COX2 over human COX1.
Data set [12] deals with T2, Prostaglandin G/H synthase 2 (Homo sapiens). Put plainly: Inhibition of COX2 in human whole blood assessed as effect on LPS-induced thromboxane B2 production at 100 uM relative to control; values are per cent of control.
The subject of data set [13] is Rattus norvegicus. The data set can be described thus: Increase in nitrite plus nitrate levels in Sprague-Dawley rat at 45 umol/kg, po. The data set is classed as functional, organism-based. The gist of the method: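 Plasma taken by cardiac puncture 4 h after oral dosing (0.5% methylcellulose vehicle), at the end of the air-pouch experiment. Total NOx (nitrite plus nitrate) measured with a fluorometric kit. Means ± SEM, n = 3; ANOVA with Dunnett's test vs vehicle.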

Data set [14] relates to Rattus norvegicus. The data set can be described thus: Gastric sparing effect in Sprague-Dawley rat assessed as reduction of aspirin-induced gastric damage at 45 umol/kg, po. Particulars: in vivo. Set-up: scale not given: the % may be the effect or the level left. In kind it is ADME, organism-based, Stomach. A digest of the protocol: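 Aspirin (25 mg/kg, in 1.0% methocel) gavaged at 1.0 mL/kg; test compound in 0.5% methocel gavaged 2 min later. Rats killed after 3 h and stomachs scored as summed hemorrhagic lesion lengths. Six groups, 3–11 rats each; ANOVA with Newman-Keuls test.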

T1 sequence (P23219 whole entry): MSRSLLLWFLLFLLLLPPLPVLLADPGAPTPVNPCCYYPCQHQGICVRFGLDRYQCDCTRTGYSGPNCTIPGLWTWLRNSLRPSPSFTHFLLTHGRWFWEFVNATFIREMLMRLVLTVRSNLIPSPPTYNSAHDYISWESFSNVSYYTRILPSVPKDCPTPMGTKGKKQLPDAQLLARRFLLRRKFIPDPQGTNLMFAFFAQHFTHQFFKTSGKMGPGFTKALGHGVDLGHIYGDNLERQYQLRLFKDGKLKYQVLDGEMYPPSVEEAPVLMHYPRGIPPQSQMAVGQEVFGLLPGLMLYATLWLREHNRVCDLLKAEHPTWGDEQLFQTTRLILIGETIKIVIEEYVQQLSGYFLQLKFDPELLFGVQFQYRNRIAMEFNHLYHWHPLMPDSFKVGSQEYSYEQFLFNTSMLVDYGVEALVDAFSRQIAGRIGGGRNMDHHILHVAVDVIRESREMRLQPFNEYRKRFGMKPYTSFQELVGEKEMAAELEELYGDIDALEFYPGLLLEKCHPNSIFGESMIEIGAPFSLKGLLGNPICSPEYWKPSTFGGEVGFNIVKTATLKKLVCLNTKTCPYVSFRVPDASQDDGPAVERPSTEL

Regarding `COc1ccc2c(c1)c(CC(=O)NCCCO)c(C)n2C(=O)c1ccc(Cl)cc1`, the residual activity in data set [1] amounted to 11%; in data set [2], 6%; in data set [3], 0%; in [7], 46%; in [8], 37%; in [9], 91%. The figures for the Activity in the data set on Rattus norvegicus [4], with Rattus norvegicus [5] and in the data set on Rattus norvegicus [6] were 97%, 98% and 85%, respectively. In [10], the IC50 (usually the concentration that gives 50% inhibition) was determined as 3.3 µM.

For `COc1ccc2c(c1)c(CCNS(=O)(=O)CCCO)c(C)n2C(=O)c1ccc(Cl)cc1`, the residual activity in data set [1] amounted to 23%; in data set [2] it was 6%; in data set [3] it was 0%; in [11] it was 82%; in [7], 51%; in [8], 33%. Besides, the residual activity in data set [9] stood at 73%. Moreover, the Activity in the data set with Rattus norvegicus [4] is listed as 98%; in the data set on Rattus norvegicus [6] it was 96%. For the same molecule, the Ratio IC50 in the data set filed under Homo sapiens was 3.5. The IC50 in data set [10] stood at 3.7 µM.

As to `COc1cc2c(CC(=O)NCCCO[N+](=O)[O-])c(C)n(C(=O)c3ccc(Cl)cc3)c2cc1Cl`, the residual activity came out at 41% in data set [1]; 13% in data set [2]; 3% in [3]; 72% in data set [7]; 70% in [8]; 98% in data set [9]. Further, in data set [12], the residual activity was 0%. Also, the IC50 in data set [10] was 15.9 µM.

With `COc1ccc2c(c1)c(CC(=O)NCCCO[N+](=O)[O-])c(C)n2C(=O)c1ccc(Cl)cc1`, the outcome in the data set on Rattus norvegicus [13] was Active. Further, the residual activity was 7% in data set [1]; 0% in [2]; 1% in data set [3]; 65% in data set [7]; 31% in data set [8]; 77% in [9]. Moreover, the Activity is 99% in the data set with Rattus norvegicus [4], 98% in the data set on Rattus norvegicus [5], 71% with Rattus norvegicus [6] and 85% in the data set on Rattus norvegicus [14]. In the data set filed under Homo sapiens, the Ratio IC50 came out at 5. Besides, the IC50 in data set [10] is 6 µM.

On to `COc1ccc2c(c1)c(CCNS(=O)(=O)CCCO[N+](=O)[O-])c(C)n2C(=O)c1ccc(Cl)cc1`, for which the residual activity in [1] amounted to 20%; in data set [2] it was 16%; in data set [3] it was 7%; in data set [7], 68%; in [8], 57%; in data set [9] it was 100%. Moreover, the Activity turned out to be 59% in the data set on Rattus norvegicus [4] and 44% in the data set with Rattus norvegicus [6]. The concentration for half-maximal inhibition (IC50) in [10] is 11 µM.

In the case of `COc1ccc2c(c1)c(CC(=O)NOCCCO)c(C)n2C(=O)c1ccc(Cl)cc1`, the figures for the residual activity in data set [2] and in data set [11] were 1% and 28%, respectively. Also, in the data set listed under Homo sapiens, the Ratio IC50 is under 0.4. Moreover, in [10], the IC50 is under 0.3 µM.
